Test results from ChEMBL document CHEMBL4011589, “Discovery of novel furanone derivatives as potent Cdc7 kinase inhibitors” (Eur J Med Chem, 2017).

How the values were obtained:
[1] = molecular target: CDC7/DBF4 (Cell division cycle 7-related protein kinase/Activator of S phase kinase) (Homo sapiens, UniProt O00311); assay: Inhibition of recombinant human Cdc7 (1 to 574 residues)/human N-terminal GST-tagged ASK (1 to 674 residues) expressed in baculovirus expression system using FITC-labeled MCM2 peptide as substrate measured after 5 hrs in presence of 5 uM ATP
How it was run: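 Cdc7 enzymatic assay with 5 µM ATP. IC50 values are the mean of duplicate measurements.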

[2] = Stability of the compound in 50% KOH; format: physicochemical
[3] = organism: Mus musculus; assay: Stability in mouse liver microsomes assessed as compound remaining at 1 uM in presence of NADPH after 30 mins by LC-MS/MS analysis
[4] = molecular target: CDC7/DBF4 (Cell division cycle 7-related protein kinase/Activator of S phase kinase) (Homo sapiens) (UniProt Q9UBU7+O00311); assay: Ratio of IC50 for recombinant human Cdc7 (1 to 574 residues)/human N-terminal GST-tagged ASK (1 to 674 residues) expressed in baculovirus expression system in presence of […] to IC50 for recombinant human Cdc7 (1 to 574 residues)/human N-terminal GST-tagged ASK (1 to 674 residues) expressed in baculovirus expression system in presence of 5 uM ATP
[5] = Stability in human liver microsomes assessed as compound remaining at 1 uM in presence of NADPH after 30 mins by LC-MS/MS analysis; format: ADME, microsome; settings: read-out: Stability
How it was run: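 Human liver microsomes are incubated with compound for 30 min. The read-out is the percentage of parent compound remaining.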

[6] = Stability of the compound under basic condition; format: physicochemical

Structure (SMILES)	IC50 [1] [nM]	also measured
O=C1C(C(=O)N2CCCCC2)=C(Nc2ccccc2)O/C1=C\c1c[nH]c2ncccc12	890	
CCNC(=O)C1=C(Nc2ccccc2)O/C(=C\c2c[nH]c3ncccc23)C1=O	1600	
O=C(O)C1=C(Nc2ccccc2)O/C(=C\c2c[nH]c3ncccc23)C1=O	9.9	
CCOC(=O)C1=C(Nc2ccccc2)O/C(=C\c2c[nH]c3ncccc23)C1=O	3.3 to 3.8	Stability [2]: Unstable; remaining at 0.5 h, 1 µM [3]: 7.9%; Ratio IC50 [4]: 21; remaining at 0.5 h, 1 µM [5]: 23%; Stability [6]: Stable
CCOC(=O)C1=C(Nc2ccc(OC)cc2)O/C(=C\c2c[nH]c3ncccc23)C1=O	4.9	remaining at 0.5 h, 1 µM [5]: 33%
CCOC(=O)C1=C(Nc2ccccc2)O/C(=C\c2ccc3c(c2)OCO3)C1=O	3200	
CCOC(=O)C1=C(Nc2ccccc2)O/C(=C\c2ccc(O)c(C)c2)C1=O	1200	
NC(=O)C1=C(Nc2ccccc2)O/C(=C\c2c[nH]c3ncccc23)C1=O	> 10000	
CCOC(=O)C1=C(Nc2ccc(F)cc2)O/C(=C\c2c[nH]c3ncccc23)C1=O	4.3	remaining at 0.5 h, 1 µM [5]: 52%
CCOC(=O)C1=C(Nc2ccccc2)O/C(=C\c2c[nH]c3ncc(Cl)cc23)C1=O	44	
CCOC(=O)C1=C(Nc2ccccc2)S/C(=C\c2c[nH]c3ncccc23)C1=O	> 10000	
